# Test results from ChEMBL document CHEMBL3132745, “Synthesis and Antimicrobial Activities of His(2-aryl)-Arg and Trp-His(2-aryl) Classes of Dipeptidomimetics” (Medchemcomm, 2014).
# Calls of active or inactive are those of the source. No rule for the calls is given here.
# Assays:
# BT-549 = assay: Cytotoxicity against human BT549 cells assessed as cell viability after 48 hrs by neutral red uptake assay; assay type: cell-based; settings: bt-549, 48 h
# Outline: (§1)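 Neutral red uptake assay on human cancer lines (SK-MEL, KB, BT-549, SK-OV-3) and noncancerous mammalian cells (VERO, LLC-PK1). Highest tested concentration was 10 µg/mL.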
# [1] = Selectivity index, ratio of cytotoxicity against human SK-MEL cells to IC50 for Cryptococcus neoformans ATCC 90113; assay type: toxicity, cell-based; settings: read-out: Selectivity Index
# Aspergillus fumigatus = assay: Antifungal activity against Aspergillus fumigatus assessed as growth inhibition; assay type: functional, organism-based
# SK-OV-3 = assay: Cytotoxicity against human SKOV3 cells assessed as cell viability after 48 hrs by neutral red uptake assay; assay type: cell-based; settings: sk-ov-3, 48 h; outline: as §1
# Candida albicans = assay: Antifungal activity against Candida albicans assessed as growth inhibition; assay type: functional, organism-based
# Pichia kudriavzevii = assay: Antifungal activity against Candida krusei assessed as growth inhibition; assay type: functional, organism-based
# [2] = Selectivity index, ratio of cytotoxicity against human KB cells to IC50 for Cryptococcus neoformans ATCC 90113; assay type: toxicity, cell-based; settings: read-out: Selectivity Index
# [3] = Selectivity index, ratio of cytotoxicity against pig LLC-PK1 cells to IC50 for Cryptococcus neoformans ATCC 90113; assay type: toxicity, cell-based; settings: read-out: Selectivity Index
# Vero = assay: Cytotoxicity against african green monkey Vero cells assessed as cell viability after 48 hrs by neutral red uptake assay; assay type: cell-based; settings: chlorocebus sabaeus; outline: as §1
# KB = assay: Cytotoxicity against human KB cells assessed as cell viability after 48 hrs by neutral red uptake assay; assay type: cell-based; outline: as §1
# Cryptococcus neoformans = assay: Antifungal activity against Cryptococcus neoformans ATCC 90113 assessed as growth inhibition after 70-74 hrs by CLSI method; assay type: functional, organism-based; settings: Cryptococcus neoformans, ATCC 90113; for IC50: read-out: IC50
# [4] = Selectivity index, ratio of cytotoxicity against african green monkey Vero cells to IC50 for Cryptococcus neoformans ATCC 90113; assay type: toxicity, cell-based; settings: read-out: Selectivity Index
# SK-MEL = assay: Cytotoxicity against human SK-MEL cells assessed as cell viability after 48 hrs by neutral red uptake assay; assay type: cell-based; outline: as §1
# Nakaseomyces glabratus = assay: Antifungal activity against Candida glabrata assessed as growth inhibition; assay type: functional, organism-based
# Escherichia coli = assay: Antibacterial activity against Escherichia coli ATCC 35218 assessed as growth inhibition after 16-20 hrs by CLSI method; assay type: functional, organism-based
# LLC-PK1 = assay: Cytotoxicity against pig LLC-PK1 cells assessed as cell viability after 48 hrs by neutral red uptake assay; assay type: cell-based, Sus scrofa; settings: llc-pk1, 48 h; outline: as §1
# [5] = Selectivity index, ratio of cytotoxicity against human SKOV3 cells to IC50 for Cryptococcus neoformans ATCC 90113; assay type: toxicity, cell-based, SK-OV-3; settings: read-out: Selectivity Index
# [6] = Selectivity index, ratio of cytotoxicity against human BT549 cells to IC50 for Cryptococcus neoformans ATCC 90113; assay type: toxicity, cell-based, BT-549; settings: read-out: Selectivity Index
Compound,MIC (Cryptococcus neoformans) [µg/mL],Activity (BT-549) [µg/mL],selectivity ratio [1],growth inhibition (GI) (Aspergillus fumigatus),Activity (SK-OV-3) [µg/mL],growth inhibition (GI) (Candida albicans),growth inhibition (GI) (Pichia kudriavzevii),selectivity ratio [2],selectivity ratio [3],Activity (Vero) [µg/mL],Activity (KB) [µg/mL],MFC (Cryptococcus neoformans) [µg/mL],IC50 (Cryptococcus neoformans) [µg/mL],selectivity ratio [4],Activity (SK-MEL) [µg/mL],growth inhibition (GI) (Nakaseomyces glabratus),growth inhibition (GI) (Escherichia coli),Activity (LLC-PK1) [µg/mL],selectivity ratio [5],selectivity ratio [6]
COc1ccc(-c2nc(C[C@H](NC(=O)OC(C)(C)C)C(=O)N[C@@H](CCCNC(=N)N)C(=O)NCc3ccccc3)c[nH]2)cc1,10,> 10,> 1.7,inactive,> 10,inactive,inactive,> 1.7,> 1.7,> 10,> 10,10,5.77,> 1.7,> 10,inactive,inactive,> 10,> 1.7,> 1.7
N=C(N)NCCC[C@H](NC(=O)[C@@H](N)Cc1c[nH]c(-c2ccccc2)n1)C(=O)NCc1ccccc1,2.5,> 10,> 8.2,inactive,> 10,inactive,inactive,> 8.2,> 8.2,> 10,> 10,2.5,1.22,> 8.2,> 10,inactive,inactive,> 10,> 8.2,> 8.2

# Further molecules by falling MIC (Cryptococcus neoformans), results first:
MIC (Cryptococcus neoformans) [µg/mL],Compound,Activity (BT-549) [µg/mL],selectivity ratio [1],growth inhibition (GI) (Aspergillus fumigatus),Activity (SK-OV-3) [µg/mL],growth inhibition (GI) (Candida albicans),growth inhibition (GI) (Pichia kudriavzevii),selectivity ratio [2],selectivity ratio [3],Activity (Vero) [µg/mL],Activity (KB) [µg/mL],MFC (Cryptococcus neoformans) [µg/mL],IC50 (Cryptococcus neoformans) [µg/mL],selectivity ratio [4],Activity (SK-MEL) [µg/mL],growth inhibition (GI) (Nakaseomyces glabratus),growth inhibition (GI) (Escherichia coli),Activity (LLC-PK1) [µg/mL],selectivity ratio [5],selectivity ratio [6]
10,COC(=O)[C@H](CCCNC(=N)N)NC(=O)[C@@H](N)Cc1c[nH]c(-c2ccc(-c3ccccc3)cc2)n1,> 10,> 1.8,inactive,> 10,inactive,inactive,> 1.8,> 1.8,> 10,> 10,10,5.49,> 1.8,> 10,inactive,inactive,> 10,> 1.8,> 1.8
2.5,Cc1ccc(-c2nc(C[C@H](N)C(=O)N[C@@H](CCCNC(=N)N)C(=O)NCc3ccccc3)c[nH]2)cc1,> 10,> 4.7,inactive,> 10,inactive,inactive,> 4.7,> 4.7,> 10,> 10,2.5,2.11,> 4.7,> 10,inactive,inactive,> 10,> 4.7,> 4.7
2.5,COC(=O)[C@H](CCCNC(=N)N)NC(=O)[C@H](Cc1c[nH]c(-c2cccc3ccccc23)n1)NC(=O)OC(C)(C)C,> 10,> 8,inactive,> 10,inactive,inactive,> 8,> 8,> 10,> 10,2.5,1.25,> 8,> 10,inactive,inactive,> 10,> 8,> 8
